{"data": "Measured values of several laboratories", "target": "Serine/threonine-protein kinase 32C (STK32C, Homo sapiens, UniProt Q86UX6)", "note": "Compare with care: the assays were run in different laboratories."}
{"Compound": "C[C@@H]1CN(c2ccc3ncc(-c4ccc5[nH]nc(C6CC6)c5c4)n3n2)C[C@H](C)O1", "assay": "binding, competition with immobilised ligand", "setting": "50 nM", "remaining binding": "85%"}
{"Compound": "Cc1c(NC(=O)c2cc(C(N)=O)nc3cc(F)ccc23)c(C(F)(F)F)nn1Cc1ccc(C#N)cc1", "assay": "binding, competition with immobilised ligand", "setting": "1 µM", "remaining binding": "69%"}
{"Compound": "Cc1cnc(Nc2ccc(C(=O)N3CCC(N4CCCC4)CC3)cc2)nc1-c1cc2ccccc2s1", "assay": "binding, competition with immobilised ligand", "setting": "1 µM", "remaining binding": "100%"}
{"Compound": "COc1cnc(Nc2cccc(S(N)(=O)=O)c2)nc1N1CCN(c2ccccc2)C(=O)C1", "assay": "binding, competition with immobilised ligand", "setting": "1 µM", "remaining binding": "100%"}
{"Compound": "CNC(=O)Nc1ccc2c(c1)[C@@]1(CC2)OC(=O)N(CC(=O)N(Cc2ccc(F)cc2)[C@@H](C)C(F)(F)F)C1=O", "assay": "cell-free assay, competition with immobilised ligand", "setting": "1 µM", "remaining binding": "100%"}
{"Compound": "CN(CCCC(F)(F)F)c1nccc(-c2cnn3ncccc23)n1", "assay": "binding", "setting": "1 µM", "remaining binding": "65%"}
{"Compound": "O=C(NCC1CCOCC1)c1n[nH]cc1NC(=O)c1c(F)cccc1F", "assay": "binding, competition with immobilised ligand", "setting": "1 µM", "remaining binding": "100%"}
{"Compound": "Cc1c[nH]c2nccc(Oc3c(F)cc(Nc4cc(Cl)nc(N)n4)cc3F)c12", "assay": "cell-free assay, competition with immobilised ligand", "setting": "0.1 µM", "remaining binding": "93%"}
{"Compound": "O=C(c1ccc(Nc2ncc(Cl)c(-c3ccc(Cl)s3)n2)cc1)N1CCC(N2CCCC2)CC1", "assay": "binding, competition with immobilised ligand", "setting": "1 µM", "remaining binding": "100%"}
{"Compound": "N[C@@H]1CCN(c2nccc(-c3cnn4ncccc34)n2)C1", "assay": "binding", "setting": "1 µM", "remaining binding": "99%"}
{"Compound": "FC(F)(F)Oc1cccc(-c2cnc3ccc(-c4ccncc4)nn23)c1", "assay": "binding, competition with immobilised ligand", "setting": "5 µM", "remaining binding": "89%"}
{"Compound": "F[C@@H]1CCN(c2nccc(-c3cnn4ncccc34)n2)C1", "assay": "binding", "setting": "1 µM", "remaining binding": "89%"}
{"Compound": "Cc1nc(Cc2cccc(C(F)(F)F)c2)sc1-c1ccc(C(N)=O)nc1", "assay": "cell-free assay, competition with immobilised ligand", "setting": "1 µM", "remaining binding": "87%"}
{"Compound": "CN(C)c1nccc(-c2cnn3ncccc23)n1", "assay": "binding", "setting": "1 µM", "remaining binding": "100%"}
{"Compound": "O=C(NCc1ncc(C(F)(F)F)cc1Cl)c1ccc2c(c1)C1(CCS(=O)(=O)CC1)[C@@H](C1CC1)N2S(=O)(=O)c1ccc(F)cc1", "assay": "cell-free assay, competition with immobilised ligand", "setting": "1 µM", "remaining binding": "100%"}
{"Compound": "CC1CCCN1c1nccc(-c2cnn3ncccc23)n1 (centres unmarked)", "assay": "binding", "setting": "1 µM", "remaining binding": "100%"}
{"Compound": "N#Cc1ccccc1CSc1nnc2c(n1)[nH]c1ccccc12", "assay": "binding, competition with immobilised ligand", "setting": "10 µM", "remaining binding": "83%"}
